ChEMBL document CHEMBL1128681, “Studies on the monoamine oxidase (MAO)-catalyzed oxidation of phenyl-substituted 1-methyl-4-phenoxy-1,2,3,6-tetrahydropyridine derivatives: factors contributing to MAO-A and MAO-B selectivity” (J Med Chem, 1995)

Assays:
[1] = substrate: CN1CC=C(Oc2ccccc2[N+](=O)[O-])CC1; assay: (§1) Michaelis-Menten constant for Monoamine oxidase A-catalyzed oxidation (KM).
In short: (§2)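 MAO-A at 0.16 μM final, raised to 0.32 μM for one slowly oxidized substrate. The MAO-A preparation was diluted with 3 volumes of phosphate buffer just before use, and its activity was re-checked bimonthly with kynuramine at 30 °C. Substrates at 100–2000 μM in 100 mM sodium phosphate pH 7.4; initial rates by spectrophotometry. kcat and KM from double-reciprocal plots; kcat/KM as their ratio.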

[2] = substrate: CN1CC=C(Oc2ccc(Cl)cc2)CC1; assay: as §1; in short: as §2
[3] = substrate: CN1CC=C(Oc2cccc(Cl)c2)CC1; assay: as §1; in short: as §2
[4] = substrate: COc1ccccc1OC1=CCN(C)CC1; assay: as §1; in short: as §2
[5] = substrate: COc1ccc(OC2=CCN(C)CC2)cc1; assay: as §1; in short: as §2
[6] = substrate: CN1CC=C(Oc2cccc(-c3ccccc3)c2)CC1; assay: as §1; in short: as §2
[7] = substrate: CN1CC=C(Oc2ccc([N+](=O)[O-])cc2)CC1; assay: as §1; in short: as §2
[8] = substrate: CN1CC=C(Oc2cccc([N+](=O)[O-])c2)CC1; assay: as §1; in short: as §2
[9] = substrate: Cc1ccccc1OC1=CCN(C)CC1; assay: as §1; in short: as §2
[10] = substrate: CN1CC=C(Cc2ccccc2)CC1; assay: as §1; in short: as §2
[11] = substrate: CN1CC=C(Oc2ccccc2Cl)CC1; assay: as §1; in short: as §2
[12] = substrate: COc1cccc(OC2=CCN(C)CC2)c1; assay: as §1; in short: as §2
[13] = substrate: Cc1ccc(OC2=CCN(C)CC2)cc1; assay: as §1; in short: as §2
[14] = substrate: CN1CC=C(Oc2ccccc2-c2ccccc2)CC1; assay: as §1; in short: as §2
[15] = substrate: Cc1cccc(OC2=CCN(C)CC2)c1; assay: as §1; in short: as §2
[16] = substrate: CN1CC=C(Oc2ccccc2[N+](=O)[O-])CC1; assay: (§3) Michaelis-Menten constant for Monoamine oxidase B catalyzed oxidation (KM).; set-up: species or system Bos taurus
In short: (§4)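 MAO-B at 0.08 μM final; activity was calibrated with MPTP at 30 °C and the preparation was stored at –15 °C. Substrate range 100–2000 μM in 100 mM sodium phosphate pH 7.4, with spectrophotometric initial oxidation rates. KM and kcat derived from double-reciprocal plots, and kcat/KM calculated from them.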

[17] = substrate: CN1CC=C(Oc2ccc(Cl)cc2)CC1; assay: as §3; set-up: species or system Bos taurus; in short: as §4
[18] = substrate: CN1CC=C(Oc2cccc(Cl)c2)CC1; assay: as §3; set-up: species or system Bos taurus; in short: as §4
[19] = substrate: COc1ccccc1OC1=CCN(C)CC1; assay: as §3; set-up: species or system Bos taurus; in short: as §4
[20] = substrate: COc1ccc(OC2=CCN(C)CC2)cc1; assay: as §3; set-up: species or system Bos taurus; in short: as §4
[21] = substrate: CN1CC=C(Oc2cccc(-c3ccccc3)c2)CC1; assay: as §3; set-up: species or system Bos taurus; in short: as §4
[22] = substrate: CN1CC=C(Oc2ccc([N+](=O)[O-])cc2)CC1; assay: as §3; set-up: species or system Bos taurus; in short: as §4
[23] = substrate: CN1CC=C(Oc2cccc([N+](=O)[O-])c2)CC1; assay: as §3; set-up: species or system Bos taurus; in short: as §4
[24] = substrate: Cc1ccccc1OC1=CCN(C)CC1; assay: as §3; set-up: species or system Bos taurus; in short: as §4
[25] = substrate: CN1CC=C(Cc2ccccc2)CC1; assay: as §3; set-up: species or system Bos taurus; in short: as §4
[26] = substrate: CN1CC=C(Oc2ccccc2Cl)CC1; assay: as §3; set-up: species or system Bos taurus; in short: as §4
[27] = substrate: COc1cccc(OC2=CCN(C)CC2)c1; assay: as §3; set-up: species or system Bos taurus; in short: as §4
[28] = substrate: Cc1ccc(OC2=CCN(C)CC2)cc1; assay: as §3; set-up: species or system Bos taurus; in short: as §4
[29] = substrate: CN1CC=C(Oc2ccccc2-c2ccccc2)CC1; assay: as §3; set-up: species or system Bos taurus; in short: as §4
[30] = substrate: Cc1cccc(OC2=CCN(C)CC2)c1; assay: as §3; set-up: species or system Bos taurus; in short: as §4

B1: Amine oxidase [flavin-containing] A (Homo sapiens) (protein)
chain: MENQEKASIAGHMFDVVVIGGGISGLSAAKLLTEYGVSVLVLEARDRVGGRTYTIRNEHVDYVDVGGAYVGPTQNRILRLSKELGIETYKVNVSERLVQYVKGKTYPFRGAFPPVWNPIAYLDYNNLWRTIDNMGKEIPTDAPWEAQHADKWDKMTMKELIDKICWTKTARRFAYLFVNINVTSEPHEVSALWFLWYVKQCGGTTRIFSVTNGGQERKFVGGSGQVSERIMDLLGDQVKLNHPVTHVDQSSDNIIIETLNHEHYECKYVINAIPPTLTAKIHFRPELPAERNQLIQRLPMGAVIKCMMYYKEAFWKKKDYCGCMIIEDEDAPISITLDDTKPDGSLPAIMGFILARKADRLAKLHKEIRKKKICELYAKVLGSQEALHPVHYEEKNWCEEQYSGGCYTAYFPPGIMTQYGRVIRQPVGRIFFAGTETATKWSGYMEGAVEAGERAAREVLNGLGKVTEKDIWVQEPESKDVPAVEITHTFWERNLPSVSGLLKIIGFSTSVTALGFVLYKYKLLPRS
B1 was tested, and the Km [1] was 306 µM, the kcat [1] was 6.83 s⁻¹ and the kcat/Km [1] was 22300 M⁻¹ s⁻¹. It also gave a Km [2] of 63 µM, a kcat [2] of 3.15 s⁻¹ and a kcat/Km [2] of 50100 M⁻¹ s⁻¹. The Km [3] was 82 µM, the kcat [3] was 5.97 s⁻¹ and the kcat/Km [3] was 72800 M⁻¹ s⁻¹. For the same protein, the Km [4] was 75 µM, the kcat [4] was 0.95 s⁻¹ and the kcat/Km [4] was 12700 M⁻¹ s⁻¹. The Km [5] was 47 µM, the kcat [5] was 1.22 s⁻¹ and the kcat/Km [5] was 25800 M⁻¹ s⁻¹. For the same protein, the Km [6] was 232 µM, the kcat [6] was 21.5 s⁻¹ and the kcat/Km [6] was 92800 M⁻¹ s⁻¹. It also gave a Km [7] of 169 µM, a kcat [7] of 1.37 s⁻¹ and a kcat/Km [7] of 8050 M⁻¹ s⁻¹. It also gave a Km [8] of 174 µM, a kcat [8] of 4.95 s⁻¹ and a kcat/Km [8] of 28500 M⁻¹ s⁻¹. For the same protein, the Km [9] was 108 µM, the kcat [9] was 4.5 s⁻¹ and the kcat/Km [9] was 41700 M⁻¹ s⁻¹. It also gave a Km [10] of 103 µM, a kcat [10] of 0.467 s⁻¹ and a kcat/Km [10] of 4600 M⁻¹ s⁻¹. The Km [11] was 83 µM, the kcat [11] was 3.4 s⁻¹ and the kcat/Km [11] was 41000 M⁻¹ s⁻¹. The Km [12] was 176 µM, the kcat [12] was 8.2 s⁻¹ and the kcat/Km [12] was 46600 M⁻¹ s⁻¹. It also gave a Km [13] of 129 µM, a kcat [13] of 1.3 s⁻¹ and a kcat/Km [13] of 10000 M⁻¹ s⁻¹. For the same protein, the Km [14] was 426 µM, the kcat [14] was 4.08 s⁻¹ and the kcat/Km [14] was 9580 M⁻¹ s⁻¹. For the same protein, the Km [15] was 212 µM, the kcat [15] was 7.18 s⁻¹ and the kcat/Km [15] was 33900 M⁻¹ s⁻¹.

B2: Amine oxidase [flavin-containing] B (Bos taurus) (protein)
chain: MSSKCDVVVVGGGISGMAAAKLLHDSGLNVIVLEARDRVGGRTYTLRNQKVKYVDLGGSYVGPTQNHILRLSKELGLETYKVNEVERLIHHTKGKSYPFRGSFPSVWNPITYLDHNNLWRTMDDMGREIPSDAPWKAPLAEQWDLMTMKELLDKICWTESSKQLAILFVNLCVTAEIHEVSALWFLWYVKQCGGTTRIFSTSNGGQERKFVGGSGQVSERIMDLLGDRVKLERPVIHIDQTGENVLVETLNHELYEAKYVISAVPPVLGMKIHFNPPLPMMRNQLITRVPLGSVIKSIVYYKEPFWRNMDYCGSMIIEGEEAPVAYALDDTKPDGSYPAIIGFILAHKARKLARLTKEERLKKLCDLYAKVLGSQEALHPVHYEEKNWCEEQYSGGCYTSYFPPGIMTQYGRVLRQPVGRIYFAGTETATHWSGYMEGAVEAGERAAREILHAMGKIPEDEIWLPEPESVDVPAKPITTTFLQRHLPSVPGLLKLIGLTTIFSATALGFLAHKRGLLVRI
Protein B2 has a Km [16] of 86 µM, a kcat [16] of 1.13 s⁻¹ and a kcat/Km [16] of 13100 M⁻¹ s⁻¹. The Km [17] was 254 µM, the kcat [17] was 5.93 s⁻¹ and the kcat/Km [17] was 23400 M⁻¹ s⁻¹. The Km [18] was 308 µM, the kcat [18] was 3.73 s⁻¹ and the kcat/Km [18] was 12200 M⁻¹ s⁻¹. It also gave a Km [19] of 313 µM, a kcat [19] of 5.7 s⁻¹ and a kcat/Km [19] of 12400 M⁻¹ s⁻¹. For the same protein, the Km [20] was 474 µM, the kcat [20] was 5.9 s⁻¹ and the kcat/Km [20] was 12400 M⁻¹ s⁻¹. For the same protein, the Km [21] was 346 µM, the kcat [21] was 3.67 s⁻¹ and the kcat/Km [21] was 10600 M⁻¹ s⁻¹. It also gave a Km [22] of 443 µM, a kcat [22] of 1.4 s⁻¹ and a kcat/Km [22] of 3180 M⁻¹ s⁻¹. It also gave a Km [23] of 105 µM, a kcat [23] of 2.47 s⁻¹ and a kcat/Km [23] of 23500 M⁻¹ s⁻¹. For the same protein, the Km [24] was 98 µM, the kcat [24] was 2.92 s⁻¹ and the kcat/Km [24] was 29700 M⁻¹ s⁻¹. The Km [25] was 180 µM, the kcat [25] was 10.7 s⁻¹ and the kcat/Km [25] was 59700 M⁻¹ s⁻¹. The Km [26] was 220 µM, the kcat [26] was 3.02 s⁻¹ and the kcat/Km [26] was 13700 M⁻¹ s⁻¹. The Km [27] was 337 µM, the kcat [27] was 4.05 s⁻¹ and the kcat/Km [27] was 12000 M⁻¹ s⁻¹. For the same protein, the Km [28] was 106 µM, the kcat [28] was 3.57 s⁻¹ and the kcat/Km [28] was 33600 M⁻¹ s⁻¹. The Km [29] was 691 µM, the kcat [29] was 1.52 s⁻¹ and the kcat/Km [29] was 2200 M⁻¹ s⁻¹. For the same protein, the Km [30] was 116 µM, the kcat [30] was 3.37 s⁻¹ and the kcat/Km [30] was 29100 M⁻¹ s⁻¹.
